{"source": "PubChem BioAssay AID504349", "about": "(Southern Research Specialized Biocontainment Screening …, 2011)", "note": "The source made the active and inactive calls. The rule behind the calls is not given here.", "data": [{"tested_on": "E. coli EV36 K1, T7 phage lysis, OD600 3 h", "experiment": "OD600 growth after T7 infection, EV36 – E. coli EV36 K1, powder samples, selectivity assay for bacterial capsule biogenesis inhibitors, dose response (AID 504349)", "settings": "not given", "method_in_brief": "(§1)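 Test system: E. coli EV36 K1:K-12 hybrid cells | Reagent: T7 phage infection | Timing: Compound pre-exposure 1.5 h at 37 °C shaking, 3 h post-phage | Evaluation: Phage lysis inhibition from OD600 | Medium: LB broth for the overnight bacterial culture | Replicates: Quadruplicate wells | Detection: Optical density at 600 nm, bacterial growth absorbance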", "units": {"IC50": "nM"}, "values": [{"smiles": "O=C(NCc1cc([N+](=O)[O-])ccc1O)c1cccnc1Sc1ccccc1Cl", "IC50": 1800}, {"smiles": "CC1=NN2C(=N)/C(=C\\c3ccc(SCc4ccco4)o3)C(=O)N=C2S1", "IC50": 1500}, {"smiles": "O=C(NCc1cc([N+](=O)[O-])ccc1O)c1cccnc1Sc1ccccc1", "IC50": 4600}, {"smiles": "CCOc1ccc(-c2cc(NC(=O)c3c(F)cccc3F)c(C(=O)O)s2)cc1", "IC50": "< 390"}, {"smiles": "O=C(COc1ccc(Cl)cc1Cl)Nc1ccc(C(=O)Nc2ccccc2C(=O)O)cc1", "IC50": 2900}, {"smiles": "COc1ccc2nc(NC(=O)c3ccc(Br)s3)sc2c1", "IC50": "< 390"}, {"smiles": "O=C(Nc1ccncc1)c1ccc2ncsc2c1", "IC50": "< 390"}, {"smiles": "CC1(C(=O)O)CCC(C(=O)Nc2ccc3ccccc3c2)C1(C)C", "note": "(stereo not given)", "IC50": 8500}, {"smiles": "O=C(ONc1ccc(N=NC(=O)c2ccccc2O)cc1)c1ccccc1", "IC50": "< 390"}]}, {"tested_on": "not listed separately", "experiment": "OD600 growth after T7 infection, EV36 – E. coli EV36 K1, powder samples, selectivity assay for bacterial capsule biogenesis inhibitors, dose response (AID 504349)", "settings": "E. coli EV36 K1, T7 phage lysis, OD600 3 h; at 100 µM (top of the series)", "method_in_brief": "as §1", "values": [{"smiles": "O=C(O)c1cc(-c2c[nH]c3ccccc23)nc2cc3ccccc3cc12", "phage lysis inhibition (viability)": "101% (inactive)"}, {"smiles": "COc1ccc(OC)c(-c2cc(C(=O)O)c3cc4ccccc4cc3n2)c1", "phage lysis inhibition (viability)": "99% (inactive)"}, {"smiles": "C=CCOc1ccc(C2c3c(oc4ccccc4c3=O)C(=O)N2CCCN2CCOCC2)cc1", "note": "(stereo not given)", "phage lysis inhibition (viability)": "97.4% (inactive)"}, {"smiles": "Cc1cc(C)c2c(=O)c(-c3cc(C(=O)O)c4cc5ccccc5cc4n3)coc2c1", "phage lysis inhibition (viability)": "107% (inactive)"}, {"smiles": "O=C(O)c1cc(-c2cccc(Cl)c2)nc2cc3ccccc3cc12", "phage lysis inhibition (viability)": "101% (inactive)"}, {"smiles": "Cc1ccc(C2c3c(oc4cc(C)c(C)cc4c3=O)C(=O)N2CCCN2CCOCC2)cc1", "note": "(stereo not given)", "phage lysis inhibition (viability)": "91.7% (inactive)"}]}]}
